# Reference: ChEMBL document CHEMBL6121049, “Discovery of Orally Available Prodrugs of Itaconate and Derivatives” (J Med Chem, 2025)
# Assay: Metabolic stability in mouse plasma assessed as compound remaining at 10 uM measured after 1 hrs by LC-MS analysis
# Type: ADME, cell-free
# Conditions: not given
# How it was run: (§1)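 Prodrugs (10 μM) spiked into mouse or human plasma, shaken at 37 °C; samples at 0 and 60 min quenched in cold acetonitrile with losartan internal standard, centrifuged, diluted, run by LC-HRMS; % remaining from analyte/IS peak-area ratio.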
row,Structure (SMILES),Stability [%]
1,C=C(CC(=O)OCCCOCCCCCCCCCCCCCCCC)C(=O)OC,89
2,C=C(CC(=O)OCOC(=O)C(C)(C)C)C(=O)OC,0
3,C=C(CC(=O)OCCCOCCCCCCCCCCCCCCCC)C(=O)O,92
4,C=C(CC(=O)OCOC(=O)OC(C)C)C(=O)OCOC(=O)OC(C)C,0
5,C=C(CC(=O)OC)C(=O)OCCCOCCCCCCCCCCCCCCCC,44
6,C=C(CC(=O)OCc1oc(=O)oc1C)C(=O)O,20
7,C=C(CC(=O)OCOC(=O)OC(C)C)C(=O)O,0
8,C=C(CC(=O)OCc1oc(=O)oc1C)C(=O)OCc1oc(=O)oc1C,0

# Assay: Metabolic stability in mouse skin homogenate assessed as compound remaining at 10 uM measured after 1 hrs by LC-MS analysis
# Type: ADME, tissue-based, Skin of body
# Conditions: tissue homogenate
row,Structure (SMILES),Stability [%]
1,C=C(CC(=O)OCCCOCCCCCCCCCCCCCCCC)C(=O)OC,61
2,C=C(CC(=O)OCOC(=O)C(C)(C)C)C(=O)OC,0
3,C=C(CC(=O)OCCCOCCCCCCCCCCCCCCCC)C(=O)O,100
4,C=C(CC(=O)OCOC(=O)OC(C)C)C(=O)OCOC(=O)OC(C)C,2.5
5,C=C(CC(=O)OC)C(=O)OCCCOCCCCCCCCCCCCCCCC,67
6,C=C(CC(=O)OCc1oc(=O)oc1C)C(=O)O,74
7,C=C(CC(=O)OCOC(=O)OC(C)C)C(=O)O,4.9
8,C=C(CC(=O)OCc1oc(=O)oc1C)C(=O)OCc1oc(=O)oc1C,0

# Assay: Metabolic stability in human plasma assessed as compound remaining at 10 uM measured after 1 hrs by LC-MS analysis
# Type: ADME, cell-free
# Conditions: not given
# How it was run: as §1
row,Structure (SMILES),Stability [%]
1,C=C(CC(=O)OCCCOCCCCCCCCCCCCCCCC)C(=O)OC,90
2,C=C(CC(=O)OCOC(=O)C(C)(C)C)C(=O)OC,0
3,C=C(CC(=O)OCCCOCCCCCCCCCCCCCCCC)C(=O)O,68
4,C=C(CC(=O)OCOC(=O)OC(C)C)C(=O)OCOC(=O)OC(C)C,0
5,C=C(CC(=O)OC)C(=O)OCCCOCCCCCCCCCCCCCCCC,32
6,C=C(CC(=O)OCc1oc(=O)oc1C)C(=O)O,0
7,C=C(CC(=O)OCOC(=O)OC(C)C)C(=O)O,53
8,C=C(CC(=O)OCc1oc(=O)oc1C)C(=O)OCc1oc(=O)oc1C,0

# Assay: Metabolic stability in human skin homogenate assessed as compound remaining at 10 uM measured after 1 hrs by LC-MS analysis
# Type: ADME, tissue-based, Skin of body
# Conditions: tissue homogenate
row,Structure (SMILES),Stability [%]
1,C=C(CC(=O)OCCCOCCCCCCCCCCCCCCCC)C(=O)OC,101
2,C=C(CC(=O)OCOC(=O)C(C)(C)C)C(=O)OC,9.4
3,C=C(CC(=O)OCCCOCCCCCCCCCCCCCCCC)C(=O)O,87
4,C=C(CC(=O)OCOC(=O)OC(C)C)C(=O)OCOC(=O)OC(C)C,1.1
5,C=C(CC(=O)OC)C(=O)OCCCOCCCCCCCCCCCCCCCC,94
6,C=C(CC(=O)OCc1oc(=O)oc1C)C(=O)O,93
7,C=C(CC(=O)OCOC(=O)OC(C)C)C(=O)O,29
8,C=C(CC(=O)OCc1oc(=O)oc1C)C(=O)OCc1oc(=O)oc1C,30

# Assay: Chemical stability in pH 1.2 assessed as compound remaining at 10 uM measured after 1 hrs by LC-MS/MS analysis
# Type: physicochemical
# Conditions: buffer, pH 1.2, 1 h
# How it was run: (§2)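 Compounds incubated in buffers at pH 1.2, 4.5 or 7.4 at 37 °C for 1 h; prodrug disappearance followed by LC–MS/MS as % remaining.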
row,Structure (SMILES),Stability [%]
1,C=C(CC(=O)OCCCOCCCCCCCCCCCCCCCC)C(=O)OC,109
2,C=C(CC(=O)OCOC(=O)C(C)(C)C)C(=O)OC,101
3,C=C(CC(=O)OCCCOCCCCCCCCCCCCCCCC)C(=O)O,91
4,C=C(CC(=O)OCOC(=O)OC(C)C)C(=O)OCOC(=O)OC(C)C,104
5,C=C(CC(=O)OC)C(=O)OCCCOCCCCCCCCCCCCCCCC,103
6,C=C(CC(=O)OCc1oc(=O)oc1C)C(=O)O,109
7,C=C(CC(=O)OCOC(=O)OC(C)C)C(=O)O,104
8,C=C(CC(=O)OCc1oc(=O)oc1C)C(=O)OCc1oc(=O)oc1C,102

# Assay: Chemical stability in pH 4.5 assessed as compound remaining at 10 uM measured after 1 hrs by LC-MS/MS analysis
# Type: physicochemical
# Conditions: buffer, pH 4.5, 1 h
# How it was run: as §2
row,Structure (SMILES),Stability [%]
1,C=C(CC(=O)OCCCOCCCCCCCCCCCCCCCC)C(=O)OC,98
2,C=C(CC(=O)OCOC(=O)C(C)(C)C)C(=O)OC,104
3,C=C(CC(=O)OCCCOCCCCCCCCCCCCCCCC)C(=O)O,90
4,C=C(CC(=O)OC)C(=O)OCCCOCCCCCCCCCCCCCCCC,108
5,C=C(CC(=O)OCc1oc(=O)oc1C)C(=O)O,88
6,C=C(CC(=O)OCOC(=O)OC(C)C)C(=O)O,79
7,C=C(CC(=O)OCc1oc(=O)oc1C)C(=O)OCc1oc(=O)oc1C,91

# Assay: Chemical stability in pH 7.4 assessed as compound remaining at 10 uM measured after 1 hrs by LC-MS/MS analysis
# Type: physicochemical
# Conditions: buffer, pH 7.4, 1 h
# How it was run: as §2
row,Structure (SMILES),Stability [%]
1,C=C(CC(=O)OCCCOCCCCCCCCCCCCCCCC)C(=O)OC,97
2,C=C(CC(=O)OCOC(=O)C(C)(C)C)C(=O)OC,86
3,C=C(CC(=O)OCCCOCCCCCCCCCCCCCCCC)C(=O)O,65
4,C=C(CC(=O)OCOC(=O)OC(C)C)C(=O)OCOC(=O)OC(C)C,47
5,C=C(CC(=O)OC)C(=O)OCCCOCCCCCCCCCCCCCCCC,75
6,C=C(CC(=O)OCc1oc(=O)oc1C)C(=O)O,0
7,C=C(CC(=O)OCOC(=O)OC(C)C)C(=O)O,44
8,C=C(CC(=O)OCc1oc(=O)oc1C)C(=O)OCc1oc(=O)oc1C,91

# Assay: Permeability of the compound at pH 7.4 incubated for 4 hrs by PAMPA-GIT assay
# Type: ADME
# Conditions: pH 7.4, 4 h
# How it was run: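 PAMPA-GIT sandwich: acceptor filter coated with GIT-0 lipid; donor holds 10 μM compound in pH 7.4 buffer with 0.2% DMSO, acceptor pH 7.4 sink buffer; 4 h at room temperature; both compartments sampled by LC-MS/MS; effective permeability Pe calculated with membrane retention correction.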
row,Structure (SMILES),permeability
1,C=C(CC(=O)OCOC(=O)C(C)(C)C)C(=O)OC,35.2 10^-6 cm/s
2,C=C(CC(=O)OCCCOCCCCCCCCCCCCCCCC)C(=O)O,3.2 10^-6 cm/s
3,C=C(CC(=O)OCOC(=O)OC(C)C)C(=O)OCOC(=O)OC(C)C,35.9 10^-6 cm/s
4,C=C(CC(=O)OCc1oc(=O)oc1C)C(=O)OCc1oc(=O)oc1C,17 10^-6 cm/s

# Assay: Cytotoxicity against NHEK cells assessed as cell viability at 100 uM measured after 8 hrs by CellTiter-Glo assay relative to control
# Type: toxicity, cell-based
# Conditions: human
# How it was run: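 Primary normal human epidermal keratinocytes, expanded and seeded, exposed to 1, 10, 30 or 100 μM for 8 h; viability by CellTiter-Glo luminescence as % viable.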
row,Structure (SMILES),Activity [%]
1,C=C(CC(=O)OCOC(=O)OC(C)C)C(=O)OCOC(=O)OC(C)C,> 80

# Assay: Immunomodulatory activity in NHEK cells assessed as inhibition of IFN-gamma induced CXCL11 expression at 30 to 100 uM by TaqMan RTPCR analysis relative to control
# Type: functional, Homo sapiens
# Conditions: dose 30-100 µM
# How it was run: (§3)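 Primary human keratinocytes seeded, held overnight at 37 °C, 5% CO2, then stimulated with Poly(I:C) 50 μg/mL plus IFNγ 5 ng/mL, with or without prodrug at 1, 10, 30 or 100 μM; gene induction measured at 8 h.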
row,Structure (SMILES),inhibition (INH) [%]
1,C=C(CC(=O)OCOC(=O)OC(C)C)C(=O)OCOC(=O)OC(C)C,>50

# Assay: Immunomodulatory activity in NHEK cells assessed as inhibition of Poly(I:C)/IFN-gamma induced IL-1 beta expression at >= 10 uM by TaqMan RTPCR analysis relative to control
# Type: functional, Homo sapiens
# Set-up: scale not given: the % may be the effect or the level left
# Conditions: not given
# How it was run: as §3
row,Structure (SMILES),Activity [%]
1,C=C(CC(=O)OCOC(=O)OC(C)C)C(=O)OCOC(=O)OC(C)C,>50

# Assay: Prodrug conversion in C57BL6 mouse plasma assessed as itaconic acid Cmax at 100 mg/kg, po measured after 24 hrs by LC-MS/MS analysis
# Type: ADME, organism-based
# Conditions: in vivo
# How it was run: (§4)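 C57BL6 mice, 25–30 g, 8.5 weeks old, given 100 mg/kg (IA or 4-MI equivalent) orally in 10% DMSO/80% PEG/10% HBS, freshly prepared; killed at 0.25–24 h, n = 3 per time point; acidified plasma and stabilized skin homogenates, methanol precipitation with internal standards, LC-MS/MS (orbitrap); PK parameters as mean ± SEM.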
row,Structure (SMILES),Cmax [µM]
1,C=C(CC(=O)OCOC(=O)OC(C)C)C(=O)OCOC(=O)OC(C)C,83.8

# Assay: Prodrug conversion in C57BL6 mouse skin assessed as itaconic acid Cmax at 100 mg/kg, po measured after 24 hrs by LC-MS/MS analysis
# Type: ADME, organism-based, Skin of body
# Conditions: in vivo
# How it was run: as §4
row,Structure (SMILES),Cmax [nmol/g]
1,C=C(CC(=O)OCOC(=O)OC(C)C)C(=O)OCOC(=O)OC(C)C,65.9

# Assay: Prodrug conversion in C57BL6 mouse skin assessed as itaconic acid Tmax at 100 mg/kg, po measured after 24 hrs by LC-MS/MS analysis
# Type: ADME, organism-based, Skin of body
# Conditions: in vivo
# How it was run: as §4
row,Structure (SMILES),Tmax [h]
1,C=C(CC(=O)OCOC(=O)OC(C)C)C(=O)OCOC(=O)OC(C)C,1

# Assay: Prodrug conversion in C57BL6 mouse plasma assessed as itaconic acid Tmax at 100 mg/kg, po measured after 24 hrs by LC-MS/MS analysis
# Type: ADME, organism-based
# Conditions: in vivo
# How it was run: as §4
row,Structure (SMILES),Tmax [h]
1,C=C(CC(=O)OCOC(=O)OC(C)C)C(=O)OCOC(=O)OC(C)C,0.25

# Assay: Prodrug conversion in C57BL6 mouse plasma assessed as itaconic acid AUC (0 to t) at 100 mg/kg, po measured after 24 hrs by LC-MS/MS analysis
# Type: ADME, organism-based
# Conditions: in vivo
row,Structure (SMILES),AUCt [µM·h]
1,C=C(CC(=O)OCOC(=O)OC(C)C)C(=O)OCOC(=O)OC(C)C,108

# Assay: Prodrug conversion in C57BL6 mouse skin assessed as itaconic acid AUC (0 to t) at 100 mg/kg, po measured after 24 hrs by LC-MS/MS analysis
# Type: ADME, organism-based, Skin of body
# Conditions: in vivo
row,Structure (SMILES),AUCt [nmol·h/g]
1,C=C(CC(=O)OCOC(=O)OC(C)C)C(=O)OCOC(=O)OC(C)C,173

# Assay: Prodrug conversion in C57BL6 mouse plasma assessed as itaconic acid half life at 100 mg/kg, po measured after 24 hrs by LC-MS/MS analysis
# Type: ADME, organism-based
# Conditions: in vivo
# How it was run: as §4
row,Structure (SMILES),t1/2 [h]
1,C=C(CC(=O)OCOC(=O)OC(C)C)C(=O)OCOC(=O)OC(C)C,1.42

# Assay: Prodrug conversion in C57BL6 mouse skin assessed as itaconic acid half life at 100 mg/kg, po measured after 24 hrs by LC-MS/MS analysis
# Type: ADME, organism-based, Skin of body
# Conditions: in vivo
# How it was run: as §4
row,Structure (SMILES),t1/2 [h]
1,C=C(CC(=O)OCOC(=O)OC(C)C)C(=O)OCOC(=O)OC(C)C,3.32

# Assay: Immunomodulatory activity in NHEK cells assessed as inhibition of IL-6 mRNA expression at 100 uM preincubated for 2 days and measured after 24 hrs by TaqMan RTPCR analysis
# Type: functional
# Conditions: Homo sapiens, 48 h, time 2 day
row,Structure (SMILES),inhibition at 100 µM [%]
1,C=C(CC(=O)OCOC(=O)OC(C)C)C(=O)OCOC(=O)OC(C)C,> 90
